From ChEMBL document CHEMBL1157508, “Mollamides B and C, Cyclic hexapeptides from the indonesian tunicate Didemnum molle” (J Nat Prod, 2008) come the findings set out here.

The test system of experiment [1] is Human immunodeficiency virus 1. Nature of the experiment: Antiviral activity against HIV1 infected in human PBMC. In kind it is functional, organism-based.
Experiment [2] relates to Leishmania donovani. The experiment is described as follows: Antileishmanial activity against Leishmania donovani. In kind it is functional, organism-based.
For experiment [3], the system named is Plasmodium falciparum. Nature of the experiment: Antimalarial activity against Plasmodium falciparum W2. It is filed as functional, organism-based.
The test system of experiment [4] is Mycobacterium intracellulare. Nature of the experiment: Antimicrobial activity against Mycobacterium intracellular. In kind it is functional, organism-based.
The test system of experiment [5] is Staphylococcus aureus. Nature of the experiment: Antimicrobial activity against methicillin-resistant Staphylococcus aureus. It is filed as functional, organism-based.
In experiment [6] the target is T1, Prostaglandin G/H synthase 2 (Homo sapiens) (UniProt P35354).
T1 sequence (whole entry): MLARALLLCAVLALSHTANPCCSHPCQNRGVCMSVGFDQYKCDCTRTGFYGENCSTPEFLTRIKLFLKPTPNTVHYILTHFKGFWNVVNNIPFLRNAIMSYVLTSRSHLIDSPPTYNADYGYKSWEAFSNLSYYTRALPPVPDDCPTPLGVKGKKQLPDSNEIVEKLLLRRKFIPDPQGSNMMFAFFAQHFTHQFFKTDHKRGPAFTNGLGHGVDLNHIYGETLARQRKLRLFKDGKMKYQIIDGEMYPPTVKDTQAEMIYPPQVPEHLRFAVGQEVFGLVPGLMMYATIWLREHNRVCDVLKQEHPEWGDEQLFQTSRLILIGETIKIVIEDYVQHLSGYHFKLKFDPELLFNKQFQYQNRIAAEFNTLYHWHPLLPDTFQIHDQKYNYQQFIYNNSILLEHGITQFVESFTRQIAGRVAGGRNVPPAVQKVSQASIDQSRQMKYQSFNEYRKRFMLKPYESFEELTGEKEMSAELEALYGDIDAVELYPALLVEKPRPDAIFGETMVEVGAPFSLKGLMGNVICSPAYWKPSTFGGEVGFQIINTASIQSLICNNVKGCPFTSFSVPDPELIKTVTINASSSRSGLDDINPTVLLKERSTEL
The experiment is described as follows: Inhibition of COX2 in cell based assay.

The test system of experiment [7] is Cryptococcus neoformans. The experiment is described as follows: Antimicrobial activity against Cryptococcus neoformans. It is filed as functional, organism-based.
Experiment [8] deals with Candida albicans. Nature of the experiment: Antimicrobial activity against Candida albicans. In kind it is functional, organism-based.
Experiment [9] deals with Microglia. The experiment is described as follows: Antiinflammatory activity against rat neonatal microglia. It is filed as functional.
Experiment [10] concerns Nakaseomyces glabratus. The experiment is described as follows: Antimicrobial activity against Candida glabrata. It is filed as functional, organism-based.
The subject of experiment [11] is Plasmodium falciparum. Nature of the experiment: Antimalarial activity against Plasmodium falciparum D6. In kind it is functional, organism-based.
In experiment [12] the test system is Pichia kudriavzevii. Nature of the experiment: Antimicrobial activity against Candida krusei. It is filed as functional, organism-based.
The nature of experiment [13]: Cytotoxicity against mouse Colon38 cells assessed as zone differential value. It is filed as functional. The gist of the method: (§1)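 In vitro disk diffusion assay measuring differential cell killing across nine cell types: leukemias (murine L1210, human CCRF-CEM), solid tumors (murine colon 38, human HCT-116, H125, MCF-7, LNCaP), and murine and human normal hematopoietic progenitor cells (CFU-GM). The read-out is the zone differential between solid tumor, leukemia and normal cell colonies.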

For experiment [14], the system named is L1210. The experiment is described as follows: Cytotoxicity against mouse L1210 cells assessed as zone differential value. In kind it is functional. The gist of the method:
as §1

Experiment [15] has as its system HCT-116. The experiment is described as follows: Cytotoxicity against human HCT116 cells assessed as zone differential value. In kind it is functional. The gist of the method:
as §1

Experiment [16] is described as follows: Cytotoxicity against human H125 cells assessed as zone differential value. In kind it is functional. The gist of the method: as §1

Converted amounts (≈) assume the structure as drawn. The source made the active and inactive calls. The calls are words filed in the database; no cut-off is given here. Numbered stars: 1 amine (or outer) side, 2 acyl side, 3 side chain; on linkers, the order of the positions; unused ones are H or OH. Square brackets hold non-standard residues; d marks the D form. Peptide text beside a SMILES is read from it. * marks the point of attachment. X1 = CC(C)[C@H](N[*:1])C1=N[C@H](C(=O)[*:2])CS1; Allyl(1,1-Me2) = C=CC(C)(C)*

The EC50 is the concentration that produces a half-maximal response. The low end stands for higher potency in that assay, the high end for lower potency in that assay. One may read the IC50 as the midpoint of a concentration-inhibition curve. As a reminder, the IC90 is the concentration at which the effect reaches the 90% level. `C=CC(C)(C)O[C@H](C)[C@@H]1NC(=O)[C@@H]2CCCN2C(=O)[C@H](Cc2ccccc2)NC(=O)[C@H](C(C)C)NC(=O)[C@@H]2CSC(=N2)[C@H](C(C)C)NC1=O` [MOLLAMIDE B] (cyclo(FPT(Allyl(1,1-Me2))[X1]V)) returned a half-maximal effective concentration (EC50) in experiment [1] of 48.7 µM. Besides, the IC50 is 18 µg/mL (≈ 25.8 µM) in [2], 2.1 µg/mL (≈ 3.01 µM) in experiment [3] and 2 µg/mL (≈ 2.87 µM) in experiment [11]. Moreover, the IC90 in experiment [2] was 35 µg/mL (≈ 50.2 µM). The outcome in experiment [4], in experiment [5], in experiment [6], in [7], in experiment [8] and in experiment [9] was inactive. Moreover, the result in experiment [10] and in experiment [12] was inactive.

`C=CC(C)(C)OC[C@@H]1NC(=O)CNC(=O)[C@@H]2CCCN2C(=O)[C@H]([C@H](C)CC)NC(=O)c2csc(n2)[C@H](CC(C)C)NC1=O` [MOLLAMIDE C]: the Activity in experiment [13] amounted to 250; in [14], 100; in experiment [15], 100; in [16] it was 100. Further, the outcome in experiment [6] and in experiment [9] was inactive.
